From ChEMBL document CHEMBL1137537, “Novel oxotremorine-related heterocyclic derivatives: Synthesis and in vitro pharmacology at the muscarinic receptor subtypes” (Bioorg Med Chem, 2007)

Experiments:
[1] = Agonist activity at muscarinic M2 receptor in electrically stimulated guinea-pig left atrium; format: functional, tissue-based; conditions: Cavia porcellus, Cardiac atrium
[2] = Binding affinity to muscarinic M1 receptor in electrically stimulated New Zealand rabbit vas deferens; format: tissue-based, Oryctolagus cuniculus
How it was run: (§1)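 Apparent affinity pKD: for full agonists by receptor inactivation with phenoxybenzamine (1-10 µM, 20-30 min); for partial agonists by McKay's method comparing curves with reference full agonist; mean of 6-8 experiments.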

[3] = target: Muscarinic acetylcholine receptor M3 (Homo sapiens, UniProt P20309); assay: Displacement of [3H]QNB from human muscarinic M3 receptor expressed in CHO cells; format: cell-based
[4] = target: T1, Muscarinic acetylcholine receptor M4 (Homo sapiens, UniProt P08173); assay: Displacement of [3H]QNB from human muscarinic M4 receptor expressed in CHO cells; format: cell-based
T1 sequence (P08173 whole entry): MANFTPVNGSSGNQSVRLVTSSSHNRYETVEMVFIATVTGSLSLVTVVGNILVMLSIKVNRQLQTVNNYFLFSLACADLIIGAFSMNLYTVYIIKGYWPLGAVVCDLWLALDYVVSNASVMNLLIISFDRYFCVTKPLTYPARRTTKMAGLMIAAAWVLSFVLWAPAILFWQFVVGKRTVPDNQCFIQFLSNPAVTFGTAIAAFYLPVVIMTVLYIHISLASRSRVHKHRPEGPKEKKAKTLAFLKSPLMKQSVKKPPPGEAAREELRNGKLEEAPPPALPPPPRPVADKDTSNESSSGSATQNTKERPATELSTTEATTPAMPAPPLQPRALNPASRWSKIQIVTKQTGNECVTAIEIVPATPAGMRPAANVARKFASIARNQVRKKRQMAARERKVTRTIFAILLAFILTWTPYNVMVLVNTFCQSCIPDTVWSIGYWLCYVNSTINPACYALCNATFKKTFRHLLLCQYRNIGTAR
How it was run: (§2)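 Membranes (10-50 µg protein) from stable CHO lines expressing human m2-m5, competed against 180 pM [3H]QNB in 50 mM Tris-HCl pH 7.4 with 1% DMSO; 120 min at 25 °C to equilibrium; nonspecific binding with 0.5 µM atropine; GF-C filtration, scintillation counting; IC50 by logistic fit, Ki via Cheng–Prusoff using saturation-derived KD (5–2500 pM [3H]QNB).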

[5] = target: T2, Muscarinic acetylcholine receptor M5 (Homo sapiens, UniProt P08912); assay: Displacement of [3H]QNB from human muscarinic M5 receptor expressed in CHO cells; format: cell-based
T2 sequence (P08912 whole entry): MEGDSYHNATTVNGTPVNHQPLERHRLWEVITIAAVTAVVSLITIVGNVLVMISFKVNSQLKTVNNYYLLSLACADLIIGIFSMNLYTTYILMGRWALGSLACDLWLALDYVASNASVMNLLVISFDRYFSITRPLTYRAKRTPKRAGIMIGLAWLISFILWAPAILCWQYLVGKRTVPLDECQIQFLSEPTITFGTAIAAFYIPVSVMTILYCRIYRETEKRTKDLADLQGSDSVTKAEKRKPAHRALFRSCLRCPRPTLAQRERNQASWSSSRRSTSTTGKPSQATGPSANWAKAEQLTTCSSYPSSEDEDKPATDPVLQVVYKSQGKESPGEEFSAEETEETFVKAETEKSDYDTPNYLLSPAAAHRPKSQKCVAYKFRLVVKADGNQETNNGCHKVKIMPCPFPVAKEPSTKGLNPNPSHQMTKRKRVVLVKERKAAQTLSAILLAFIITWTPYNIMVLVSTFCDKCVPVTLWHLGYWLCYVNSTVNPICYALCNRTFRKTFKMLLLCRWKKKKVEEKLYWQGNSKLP

[6] = target: T3, Muscarinic acetylcholine receptor M3 (Cavia porcellus, UniProt Q8VH26); assay: Binding affinity to muscarinic M3 receptor in guinea-pig ileum; format: tissue-based; how it was run: as §1
[7] = Agonist activity at muscarinic M1 receptor in electrically stimulated New Zealand rabbit vas deferens; format: functional, tissue-based; conditions: Oryctolagus cuniculus
[8] = species on record: Oryctolagus cuniculus; assay: Intrinsic activity at muscarinic M1 receptor in electrically stimulated New Zealand rabbit vas deferens relative to McN-A-343; format: tissue-based
How it was run: (§3)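 Intrinsic activity as ratio of compound's maximal response to that of reference full agonist (McN-A-343 for vas deferens, bethanechol for atrium and ileum), from cumulative concentration–response curves; mean of 6-8 experiments.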

[9] = target: T4, Muscarinic acetylcholine receptor M2 (Homo sapiens, UniProt P08172); assay: Displacement of [3H]QNB from human muscarinic M2 receptor expressed in CHO cells; format: cell-based; how it was run: as §2
T4 sequence (P08172 whole entry): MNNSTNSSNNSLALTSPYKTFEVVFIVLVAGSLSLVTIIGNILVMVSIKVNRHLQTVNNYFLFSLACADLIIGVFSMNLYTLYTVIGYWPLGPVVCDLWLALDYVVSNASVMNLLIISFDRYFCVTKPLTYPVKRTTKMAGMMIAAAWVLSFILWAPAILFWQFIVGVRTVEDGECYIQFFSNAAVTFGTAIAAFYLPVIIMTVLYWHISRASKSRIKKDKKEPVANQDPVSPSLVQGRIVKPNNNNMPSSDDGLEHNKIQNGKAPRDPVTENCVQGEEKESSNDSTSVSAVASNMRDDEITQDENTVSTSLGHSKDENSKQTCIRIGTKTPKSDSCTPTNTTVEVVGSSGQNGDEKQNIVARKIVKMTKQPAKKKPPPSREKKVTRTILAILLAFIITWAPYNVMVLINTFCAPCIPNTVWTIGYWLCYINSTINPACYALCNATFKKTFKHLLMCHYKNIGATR

[10] = target: T3, Muscarinic acetylcholine receptor M3; assay: Agonist activity at muscarinic M3 receptor in guinea-pig ileum; format: functional, tissue-based
How it was run: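 Guinea-pig ileal segments 2–3 cm, 1.0 g tension, 37 °C Krebs-Henseleit with carbogen, 45 min equilibration; isometric contractions to cumulative agonist concentrations; pEC50 by least-squares linear regression; mean of 6-8 experiments.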

[11] = target: T5, Muscarinic acetylcholine receptor M1 (Homo sapiens, UniProt P11229); assay: biochemical; format: cell-based, CHO
T5 sequence (P11229 whole entry): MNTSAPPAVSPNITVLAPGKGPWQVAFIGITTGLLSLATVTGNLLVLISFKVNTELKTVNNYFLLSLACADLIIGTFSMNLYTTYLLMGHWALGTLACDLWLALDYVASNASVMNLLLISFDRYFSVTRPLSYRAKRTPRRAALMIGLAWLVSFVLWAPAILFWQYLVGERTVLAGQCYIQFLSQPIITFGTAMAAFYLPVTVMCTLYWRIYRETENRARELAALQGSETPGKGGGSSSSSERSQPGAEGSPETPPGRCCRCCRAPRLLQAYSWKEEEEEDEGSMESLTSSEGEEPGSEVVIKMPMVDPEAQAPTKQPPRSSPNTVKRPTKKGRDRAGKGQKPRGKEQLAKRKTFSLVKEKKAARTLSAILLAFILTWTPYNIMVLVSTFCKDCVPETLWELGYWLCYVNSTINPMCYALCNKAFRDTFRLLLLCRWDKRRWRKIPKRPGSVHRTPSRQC

[12] = Binding affinity to muscarinic M2 receptor in electrically stimulated guinea-pig left atrium; format: tissue-based, Cavia porcellus, Cardiac atrium; how it was run: as §1
[13] = target: Muscarinic acetylcholine receptor M3 (Cavia porcellus) (UniProt Q8VH26); assay: Intrinsic activity at muscarinic M3 receptor in guinea-pig ileum relative to benthanechol; format: tissue-based; how it was run: as §3
[14] = species on record: Cavia porcellus; assay: Intrinsic activity at muscarinic M2 receptor in electrically stimulated guinea-pig left atrium relative to benthanechol; format: tissue-based; conditions: Cardiac atrium; how it was run: as §3
[15] = Antagonist activity at muscarinic M1 receptor in electrically stimulated New Zealand rabbit vas deferens; format: functional, Oryctolagus cuniculus
How it was run: (§4)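 Antagonist mode: after 30 min incubation with test compound (10 nM–100 µM), concentration–response curve to full agonist (bethanechol or McN-A-343) repeated; pKB as molar concentration giving twofold EC50 shift, Furchgott's method; mean of 6-8 experiments.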

[16] = target: Muscarinic acetylcholine receptor M3 (Cavia porcellus) (UniProt Q8VH26); assay: Antagonist activity at muscarinic M3 receptor in guinea-pig ileum; format: functional, tissue-based; how it was run: as §4

Sequence of Muscarinic acetylcholine receptor M3 (Homo sapiens, UniProt P20309) (P20309 whole entry): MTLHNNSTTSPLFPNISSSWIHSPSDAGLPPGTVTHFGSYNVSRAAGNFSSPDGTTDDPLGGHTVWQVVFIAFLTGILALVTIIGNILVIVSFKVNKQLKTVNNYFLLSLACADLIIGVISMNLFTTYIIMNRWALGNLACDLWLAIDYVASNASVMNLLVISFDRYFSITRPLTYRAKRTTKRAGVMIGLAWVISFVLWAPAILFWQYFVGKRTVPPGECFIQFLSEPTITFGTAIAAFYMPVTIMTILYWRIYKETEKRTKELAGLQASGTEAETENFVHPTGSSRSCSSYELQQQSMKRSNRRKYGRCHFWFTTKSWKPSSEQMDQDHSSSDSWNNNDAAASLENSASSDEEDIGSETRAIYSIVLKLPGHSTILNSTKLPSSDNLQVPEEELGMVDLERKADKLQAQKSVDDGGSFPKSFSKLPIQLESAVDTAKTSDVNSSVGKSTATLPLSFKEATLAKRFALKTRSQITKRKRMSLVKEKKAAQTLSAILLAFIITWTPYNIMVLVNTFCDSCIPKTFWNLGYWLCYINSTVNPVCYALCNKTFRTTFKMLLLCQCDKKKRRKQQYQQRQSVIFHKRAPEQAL
T3 sequence (Q8VH26 whole entry): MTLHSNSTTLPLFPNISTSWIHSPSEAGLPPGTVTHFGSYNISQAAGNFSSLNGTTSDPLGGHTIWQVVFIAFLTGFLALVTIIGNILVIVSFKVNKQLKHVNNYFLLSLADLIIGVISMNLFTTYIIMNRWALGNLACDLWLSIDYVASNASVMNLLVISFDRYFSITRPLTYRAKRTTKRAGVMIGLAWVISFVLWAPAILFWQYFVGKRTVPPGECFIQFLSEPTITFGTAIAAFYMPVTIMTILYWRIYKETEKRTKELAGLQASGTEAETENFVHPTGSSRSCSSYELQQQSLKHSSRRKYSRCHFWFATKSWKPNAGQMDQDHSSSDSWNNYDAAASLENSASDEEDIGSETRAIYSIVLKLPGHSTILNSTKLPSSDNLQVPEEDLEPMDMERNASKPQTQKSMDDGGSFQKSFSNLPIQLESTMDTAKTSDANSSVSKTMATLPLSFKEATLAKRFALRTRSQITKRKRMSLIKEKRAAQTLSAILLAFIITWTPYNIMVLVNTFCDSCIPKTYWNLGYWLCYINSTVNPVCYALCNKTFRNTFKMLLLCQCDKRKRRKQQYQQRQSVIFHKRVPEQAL
Sequence of Muscarinic acetylcholine receptor M3 (Cavia porcellus) (Q8VH26 1-587): as the sequence (Q8VH26 whole entry) above

pKb [16] | Compound | EC50 [1] [µM] | pKd [2] | Ki [3] [µM] | Ki [4] [µM] | Ki [5] [µM] | Kd [6] [µM] | EC50 [7] [µM] | Intrinsic activity [8] | Ki [9] [µM] | EC50 [10] [µM] | Ki [11] [µM] | pKd [12] | Intrinsic activity [13] | Intrinsic activity [14] | pKb [15]
– | Cc1cc(OCC#CC[N+](C)(C)C)no1.[I-] | 0.00661 | 6.97 | 3.99 | 0.682 | 6.31 | 0.676 | 0.0398 | 0.9 | 0.05 | 0.00724 | > 10 | 7.03 | 1 | 1 | –
– | C[N+]1(CC#CCN2OCCC2=O)CCc2ccccc2C1 (stereo unspecified) | – | – | – | – | > 10 | – | – | – | > 10 | – | – | – | – | – | –
– | C(#CCOc1ccon1)CO/N=C1\CN2CCC1CC2.O=C(O)/C=C/C(=O)O | 3.09 | – | – | – | – | 3.63 | – | 0 | – | 1.02 | – | 5.97 | 0.9 | 0.7 | 5.85
4.94 | C(#CCN1CCCC1)COc1cc(-c2ccccc2)on1 | 21.9 | – | 4.01 | 5.48 | 6.88 | – | 44.7 | 1 | > 10 | – | 6.14 | – | 0 | 0.6 | –
– | O=C1CCON1CC#CCN1CCCC1 | – | – | 0.392 | 0.222 | 0.51 | – | – | – | 0.07 | – | 0.905 | – | – | – | –
– | O=C1CCON1CC#CCN1CCc2ccccc2C1 | – | – | – | – | > 10 | – | – | – | > 10 | – | – | – | – | – | –
– | Cc1cc(OCC#CCN(C)C)no1.O=C(O)/C=C/C(=O)O | 0.513 | 5.45 | > 10 | 1.1 | > 10 | 39.8 | 3.47 | 0.6 | 3.8 | 0.794 | > 10 | 3.56 | 1.1 | 1 | –
– | C[N+]1(CC#CCN2OCCC2=O)CCc2ccccc21 (stereo unspecified) | – | – | – | – | > 10 | – | – | – | > 10 | – | – | – | – | – | –
– | C(#CCN1CCCCC1)COC1=NOCC1.O=C(O)C(=O)O | 1.1 | – | 3.92 | 6.04 | 5.14 | 21.9 | – | 0 | 0.876 | 1.78 | 4.55 | 6.22 | 1 | 0.6 | 5.91
– | CN(C)CC#CCOc1cc(-c2ccccc2)on1 | – | – | – | – | > 10 | – | – | – | > 10 | – | – | – | – | – | –
– | C[N+]1(CC#CCN2OCCC2=O)CCCCC1 | – | – | – | – | > 10 | – | – | – | > 10 | – | – | – | – | – | –
– | CC(C[N+](C)(C)C)OC(N)=O (stereo unspecified) [BETHANECHOL] | 0.646 | – | – | – | – | 12.6 | – | – | – | 0.427 | – | 5.37 | 1 | 1 | –
